aDG glyco act: activators of alpha-DG glycosylation, primary screen, uHTS, Pro5-aDG cells, AlphaScreen | alpha-DG glycosylation AlphaScreen (IIH6); 0% Pro5, 100% B10-LARGE cell signal | activation, % at 10 µM | 360,000 compounds, 0.22% hits | AID 624168, 2012;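 active means activation of at least 8% versus controls, or a plate z-score of at least 8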;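 further: Pro5 are CHO cells carrying HIG-tagged alpha-DG that lacks glycosylation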
PolyA inhibitor: polyadenylation inhibitors in yeast reporter cells, primary screen, luminescence, S. cerevisiae. S. cerevisiae SKY197-pL101 polyadenylation reporter, beta-gal luminescence; efflux-impaired pdr1/pdr3 knockout yeast; score 100 = 6 SD above DMSO. activity score, % at 12 µM. 300,000 compounds, 0.02% hits. AID 1875, 2009;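 active means lowest replicate activity score at least 50, where 100 means six control SD above control mean; inconclusive means lowest score under 50 but half or more replicates reach 50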;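 further: yeast exposed to compound for 9 h at 30 °C; higher score means more reporter readthrough which indicates perturbed polyadenylation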
Rce1 inhib: yeast Rce1p protease inhibitors, primary screen, biochemical, fluorescence, cell-free homogeneous. 290,000 compounds, 0.27% hits. yeast membranes, quenched prenylated peptide cleavage fluorescence. AID 2563, 2010. calls only;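 active means fall in fluorescence gain of 50% or more versus controls, with final raw signal at or below 3038400; inconclusive means same 50% fall but final raw signal above 3038400; inactive means fall in fluorescence gain under 50%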;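 further: plate controls were neutral control wells for no effect and wells lacking membranes for full effect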
Target sequence (Q03530 whole entry, looked up): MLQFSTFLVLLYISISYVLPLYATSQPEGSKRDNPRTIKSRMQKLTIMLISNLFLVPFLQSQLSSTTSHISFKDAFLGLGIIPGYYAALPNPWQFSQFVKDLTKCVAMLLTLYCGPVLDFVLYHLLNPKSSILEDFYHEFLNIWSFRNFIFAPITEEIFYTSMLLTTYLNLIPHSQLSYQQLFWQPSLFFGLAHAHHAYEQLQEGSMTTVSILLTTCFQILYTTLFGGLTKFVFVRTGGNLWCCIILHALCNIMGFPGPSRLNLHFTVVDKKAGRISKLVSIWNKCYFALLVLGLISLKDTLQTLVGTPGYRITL
T cell HTS: modulators of CD8 T cell-vesicle binding, primary screen, mouse 2C CD8+ T cells, flow cytometry. 2C CD8+ T cell-vesicle binding; active compounds read low. response (vesicle binding), % at 7 µM. AID 2052, 2009. 330,000 compounds, 0.068% hits;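 active means response, share of CD8 T cells binding vesicles, and their 90th percentile fluorescence all below set limits, cut at about 80% in these data, passing the limit was not always enough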;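 further: values below 100% mean blocked vesicle binding to the CD8+ T cells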
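Material: murine 2C transgenic CD8+ T lymphocytes / Also added: QL9-peptide-loaded Drosophila micro-vesicles bearing Ld, ICAM-1 and B7-1 / Schedule: binding step 1.5 h, 37 °C, antibody labelling 20 min, ice / Signal: flow cytometry, PE anti-B7-1 (FL2) versus Alexa647 anti-CD8 (FL8), PFA-fixed / Evaluation: percent CD8+ FL2 mean versus row control / Benchmarks: naked versus QL9-loaded vesicles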
aDG conf: alpha-DG glycosylation enhancers, retest, confirmation, single concentration, Pro5-aDG cells; shares compounds with aDG glyco act; IIH6 AlphaLISA; scaled to LARGE-overexpressing B10 cells as 100%; AID 651671, 2012; 600 compounds, 17% hits; activation, % at 10 µM (by protocol);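 active means activation of at least 7% in one or more replicates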;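 further: cells exposed to compound for two days before detection; 0% = DMSO-treated Pro5 cells and 100% = DMSO-treated B10-LARGE cells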
* = called active by the depositor; i = inactive; u = inconclusive; x = not tested or not shown. Rows were chosen to be rich in hits. Some 0.51% of all compounds tested hit in one or more screens of this group.

SMILES	aDG glyco act	PolyA inhibitor	Rce1 inhib	T cell HTS	aDG conf
CN(CC(=O)Nc1ccccc1Br)C(=O)c1ccc2c(=O)n3c(nc2c1)CCC3	1	x	x	256	x
CCOC(=O)c1cnc(-n2nc(C)cc2C)nc1Nc1ccc(C)cc1	6.5*	-23	i	x	2
COc1cc(/C=N/NC(=O)Cc2cccs2)c([N+](=O)[O-])cc1OC	0	7	i	316	x
O=C(CNC(=O)c1ccccc1Cl)N/N=C/c1ccc([N+](=O)[O-])s1	12*	19	i	292	6.5*
COc1ccc(C)cc1S(=O)(=O)NNc1nc(C)cc(C)n1	0	x	x	326	x
COc1ccc(OC)c(NC(=O)N[C@@H](Cc2ccccc2)C(=O)O)c1	5.9*	-9	i	348	0
COc1ccc(CNCCC(c2ccccc2)c2ccc3c(c2)OCO3)cc1 (centres undefined)	3.9*	-17	i	28	1
CCN(CC)S(=O)(=O)c1ccc(=O)n(CC(=O)N2Cc3ccccc3CC2C(N)=O)c1 (centres undefined)	3.4*	x	x	x	-1
Cc1ccccc1CC(=O)Nc1ccc2c(C)cc(=O)oc2c1	0	5	i	260	x
C[C@@H]1CN([C@H](C)CO)C(=O)c2cc(NC(=O)Nc3ccc(F)cc3)ccc2O[C@@H](C)CCCCO[C@H]1CN(C)S(=O)(=O)c1cccs1	-1	x	x	x	x
CCCn1c(C)cc(/C=C(\C#N)C(=O)OCC(=O)N(CC)c2c(N)n(Cc3ccccc3)c(=O)[nH]c2=O)c1C	0	x	x	x	x
COc1ccc2c(c1)c1nnc(SCC(=O)N3C(C)CCCC3C)nc1n2C (centres undefined)	0	-15	i	480	x
CN(C(=O)c1cccc(NC(=O)Cc2ccc(NC(=O)C3CCN(C(=O)C4CCCCC4)CC3)cc2)c1)C1CCCC1	0	x	x	x	x
COc1ccc(-c2ccc3c(c2)S(=O)(=O)c2cccc(C(=O)NC4CCCCC4)c2C3=O)cc1OC	71*	x	x	580	0
COc1ccc(CN2C(=O)C(CC(=O)NC3CCCC3)CC(C(=O)N(C(C)C)C(C)C)=C2C)cc1 (centres undefined)	5.0*	x	x	x	1
COc1cc(OC)cc(C(=O)Nc2cccc(N3CCCC3)c2)c1	3.7*	-4	i	224	2
COc1cc(NC(=O)N[C@@H](Cc2ccccc2)C(=O)O)cc(OC)c1	0	7	i	86	x
Cc1cccc(C)c1NC(=O)CSc1nc2[nH]c(=O)cc(O)c2s1	18*	x	x	324	0
CC[C@@H]1C/C=C\Cc2ccccc2[C@H](C(=O)C[C@@H](O)CC(C)=O)OC1=O	0	x	x	375	x
CCOC(=O)N1CCC(N2C(=O)c3ccc(C(=O)Nc4ccc(F)cc4F)cc3C2=O)CC1	8.8*	8	i	i	-1
Cc1ccccc1Cn1c(C)nc2ccccc21	3.3*	-25	i	156	2
CC(C)COC(=O)N(C)C[C@@H]1OCc2cnnn2CCCC(=O)N([C@@H](C)CO)C[C@@H]1C	0	x	x	x	x
COc1cc2ccccc2cc1C(=O)Nc1nccs1	4.0*	-14	i	806	-1
CCOc1ccc2nc(NC(=O)CSC3=NCCS3)sc2c1	3.4*	-7	i	157	-1
COc1ccc(CN2CCC(C(=O)Nc3ccc(Oc4cccnc4)cc3)CC2)c(C)c1C	2.2*	-19	i	896	4.7*
SMILES	aDG glyco act	PolyA inhibitor	Rce1 inhib	T cell HTS	aDG conf
COc1cccc(Cn2cccc(NC(=O)Nc3cccc(C#N)c3)c2=O)c1	x	5	i	394	x
O=C(CCN1C(=O)COc2ccccc21)NCCCN1CCCC1	6.4*	-7	i	145	2
CC(C)COC(=O)N(C)C[C@@H]1OCc2cnnn2CCCC(=O)N([C@H](C)CO)C[C@@H]1C	7.2*	x	x	x	0
O=C(Nc1cc(Cl)ccc1N1CCOCC1)c1cnccn1	0	-10	i	37	x
COC(=O)C1=NN(C(C)(C)CC(C)=O)C2C(=O)N(C3CCCCC3)C(=O)C12 (centres undefined)	3.1*	9	i	148	-1
COC(=O)c1cc(C(=O)N2CCN(c3ccccc3OC)CC2)cc([N+](=O)[O-])c1	0	11	i	414	x
CCOC(=O)c1ccc(N2C(=O)c3n[nH]c(C)c3C2c2cccnc2)cc1 (centres undefined)	0	9	i	338	x
Brc1cccc(-c2nc3c4ccccc4ccn3c2CC2CCCCC2)c1	15*	x	x	x	5.8*
CSCCC(NC(=O)c1ccco1)C(=O)NCC(c1ccco1)N1CCCCC1 (centres undefined)	0	x	x	460	x
COc1ccc(-c2ccc3c(c2)S(=O)(=O)c2cccc(C(=O)NC4CC4)c2C3=O)cc1OC	0	x	x	900	x
CCn1c(C)nc2cc(S(=O)(=O)C(F)(F)C(F)C(F)(F)F)ccc21 (centres undefined)	4.4*	-3	i	492	0
COc1ccccc1C(=O)Nc1ccc(S(=O)(=O)N2CCN(C)CC2)cc1	0	7	i	470	x
C[C@@H]1CN([C@@H](C)CO)C(=O)CCCn2nncc2CO[C@@H]1CN(C)C(=O)Nc1ccc(C(C)(C)C)cc1	14*	x	x	x	-1
C/C(CC(=O)Nc1ccc2c(c1)OCCO2)=N\NC(=O)COc1ccc(Cl)c(C)c1	0	-6	i	396	x
CCSc1nnc(CCNS(=O)(=O)c2ccc(C(C)=O)cc2)n1C	0	-8	i	381	x
COc1ccc(CNC(=O)c2cccc3c(-c4cccnc4)coc23)cc1OC	8.1*	x	x	x	1
O=S1(=O)CC(N2CCC(c3ccccc3)CC2)CN1Cc1ccccc1 (centres undefined)	0	x	x	x	x
C(=Nn1cnnc1)c1ccc2c(c1)CCC2	0	x	x	x	x
OC[C@@H]1CN(Cc2ccccc2)C[C@H](n2cnc3c(NC4CC4)ncnc32)O1	0	x	x	x	x
C[C@@]12CCC=C[C@H]1[C@H](c1ccc3ccccc3c1/C=C/c1ccccc1)N(Cc1ccccc1)C2=O	0	-7	i	504	x
CCN(C(=O)COC(=O)c1cc(-c2ccccc2)nn1-c1ccccc1)C1CCS(=O)(=O)C1 (centres undefined)	1	1	i	i	x
O=C1c2ccccc2C(Nc2ccc(S(=O)(=O)N3CCOCC3)cc2)N1c1cccnc1 (centres undefined)	10*	-7	i	201	0
Cn1c(Cn2c(=O)sc3ccccc32)nnc1SCC(=O)NC1CCCC1	0	-6	i	64	x
C[C@@H]1CN([C@H](C)CO)C(=O)CCCn2nncc2CO[C@@H]1CN(C)C(=O)CCC(F)(F)F	7.3*	x	x	x	0
CC(C)(C)C(C(=O)NC1CCCC1)N1CCN(c2ncccc2C#N)CC1 (centres undefined)	0	x	x	x	x
O=C(CSc1ccc(Cl)cc1)Nc1ccccc1	0	x	x	x	x
OC[C@@H]1CN(Cc2ccc(-c3ccccc3)cc2)C[C@H](n2cnc3c(NC4CCC4)ncnc32)O1	7.6*	x	x	x	2

Screening results from PubChem.
